# Active and inactive are the calls of the source. No cut-off for these calls is given here.
# What was measured:
# [1] = molecular target: T1, Histone-lysine N-methyltransferase EHMT2 (Homo sapiens) (UniProt Q96KQ7); assay: Inhibition of G9A in human MM1.S cells assessed as decrease in H3K9Me2 levels up to 50 uM after 48 hrs by Western blot analysis; format: cell-based; conditions: dose microM <=50, time 48.0 hrs
# T1 sequence (whole entry): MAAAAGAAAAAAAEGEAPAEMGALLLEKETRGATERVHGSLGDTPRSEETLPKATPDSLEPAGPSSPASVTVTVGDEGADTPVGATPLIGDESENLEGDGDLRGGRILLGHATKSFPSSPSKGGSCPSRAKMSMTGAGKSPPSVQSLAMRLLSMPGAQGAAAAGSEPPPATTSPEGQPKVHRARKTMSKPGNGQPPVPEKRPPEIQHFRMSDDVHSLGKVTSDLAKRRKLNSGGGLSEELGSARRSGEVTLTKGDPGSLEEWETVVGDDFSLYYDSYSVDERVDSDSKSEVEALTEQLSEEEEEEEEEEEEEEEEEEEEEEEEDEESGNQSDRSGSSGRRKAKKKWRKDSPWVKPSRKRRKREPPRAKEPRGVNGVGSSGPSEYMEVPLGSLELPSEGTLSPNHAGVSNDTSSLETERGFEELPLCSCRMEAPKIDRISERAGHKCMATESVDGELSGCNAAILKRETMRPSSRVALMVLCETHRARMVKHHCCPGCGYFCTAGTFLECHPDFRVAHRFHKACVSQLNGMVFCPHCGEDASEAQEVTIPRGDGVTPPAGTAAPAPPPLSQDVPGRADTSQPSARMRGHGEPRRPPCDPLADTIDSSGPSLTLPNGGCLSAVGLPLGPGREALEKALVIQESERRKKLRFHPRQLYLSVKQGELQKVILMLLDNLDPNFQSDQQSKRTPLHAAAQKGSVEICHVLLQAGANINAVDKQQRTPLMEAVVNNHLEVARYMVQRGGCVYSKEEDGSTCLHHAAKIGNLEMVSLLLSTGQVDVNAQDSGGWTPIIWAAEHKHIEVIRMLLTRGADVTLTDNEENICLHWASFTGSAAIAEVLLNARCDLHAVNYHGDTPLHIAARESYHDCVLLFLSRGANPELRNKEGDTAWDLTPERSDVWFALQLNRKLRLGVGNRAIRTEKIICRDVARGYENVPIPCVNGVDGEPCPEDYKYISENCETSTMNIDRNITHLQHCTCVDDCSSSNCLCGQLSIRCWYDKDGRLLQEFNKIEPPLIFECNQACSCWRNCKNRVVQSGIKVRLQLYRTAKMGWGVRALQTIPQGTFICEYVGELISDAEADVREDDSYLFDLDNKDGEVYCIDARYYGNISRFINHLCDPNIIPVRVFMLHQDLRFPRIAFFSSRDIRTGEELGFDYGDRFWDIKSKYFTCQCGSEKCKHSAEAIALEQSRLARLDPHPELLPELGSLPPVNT
# Outline: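 MM1.S cells exposed 48 h across a concentration range. Global H3K9Ac and H3K9me2 read by Western blot; run in duplicate.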
# [2] = system: MM1.S; assay: Antiproliferative activity against human MM1.S cells assessed as inhibition of cell proliferation measured up to 72 hrs by CellTiter96 Aqueous one reagent based assay; format: functional
# [3] = Permeability of the compound in PBS/EtOH buffer (70:30) incubated for 18 hrs by UV plate reader based PAMPA assay; format: ADME; conditions: read-out: permeability
# [4] = molecular target: DNA (cytosine-5)-methyltransferase 1 (Homo sapiens, UniProt P26358); assay: Inhibition of human DNMT1 enzyme using polydeoxy-inosine polydeoxy-cytosine DNA as substrate incubated for 15 mins in presence of SAM by TR-FRET assay
# Sequence of DNA (cytosine-5)-methyltransferase 1 (P26358 whole entry): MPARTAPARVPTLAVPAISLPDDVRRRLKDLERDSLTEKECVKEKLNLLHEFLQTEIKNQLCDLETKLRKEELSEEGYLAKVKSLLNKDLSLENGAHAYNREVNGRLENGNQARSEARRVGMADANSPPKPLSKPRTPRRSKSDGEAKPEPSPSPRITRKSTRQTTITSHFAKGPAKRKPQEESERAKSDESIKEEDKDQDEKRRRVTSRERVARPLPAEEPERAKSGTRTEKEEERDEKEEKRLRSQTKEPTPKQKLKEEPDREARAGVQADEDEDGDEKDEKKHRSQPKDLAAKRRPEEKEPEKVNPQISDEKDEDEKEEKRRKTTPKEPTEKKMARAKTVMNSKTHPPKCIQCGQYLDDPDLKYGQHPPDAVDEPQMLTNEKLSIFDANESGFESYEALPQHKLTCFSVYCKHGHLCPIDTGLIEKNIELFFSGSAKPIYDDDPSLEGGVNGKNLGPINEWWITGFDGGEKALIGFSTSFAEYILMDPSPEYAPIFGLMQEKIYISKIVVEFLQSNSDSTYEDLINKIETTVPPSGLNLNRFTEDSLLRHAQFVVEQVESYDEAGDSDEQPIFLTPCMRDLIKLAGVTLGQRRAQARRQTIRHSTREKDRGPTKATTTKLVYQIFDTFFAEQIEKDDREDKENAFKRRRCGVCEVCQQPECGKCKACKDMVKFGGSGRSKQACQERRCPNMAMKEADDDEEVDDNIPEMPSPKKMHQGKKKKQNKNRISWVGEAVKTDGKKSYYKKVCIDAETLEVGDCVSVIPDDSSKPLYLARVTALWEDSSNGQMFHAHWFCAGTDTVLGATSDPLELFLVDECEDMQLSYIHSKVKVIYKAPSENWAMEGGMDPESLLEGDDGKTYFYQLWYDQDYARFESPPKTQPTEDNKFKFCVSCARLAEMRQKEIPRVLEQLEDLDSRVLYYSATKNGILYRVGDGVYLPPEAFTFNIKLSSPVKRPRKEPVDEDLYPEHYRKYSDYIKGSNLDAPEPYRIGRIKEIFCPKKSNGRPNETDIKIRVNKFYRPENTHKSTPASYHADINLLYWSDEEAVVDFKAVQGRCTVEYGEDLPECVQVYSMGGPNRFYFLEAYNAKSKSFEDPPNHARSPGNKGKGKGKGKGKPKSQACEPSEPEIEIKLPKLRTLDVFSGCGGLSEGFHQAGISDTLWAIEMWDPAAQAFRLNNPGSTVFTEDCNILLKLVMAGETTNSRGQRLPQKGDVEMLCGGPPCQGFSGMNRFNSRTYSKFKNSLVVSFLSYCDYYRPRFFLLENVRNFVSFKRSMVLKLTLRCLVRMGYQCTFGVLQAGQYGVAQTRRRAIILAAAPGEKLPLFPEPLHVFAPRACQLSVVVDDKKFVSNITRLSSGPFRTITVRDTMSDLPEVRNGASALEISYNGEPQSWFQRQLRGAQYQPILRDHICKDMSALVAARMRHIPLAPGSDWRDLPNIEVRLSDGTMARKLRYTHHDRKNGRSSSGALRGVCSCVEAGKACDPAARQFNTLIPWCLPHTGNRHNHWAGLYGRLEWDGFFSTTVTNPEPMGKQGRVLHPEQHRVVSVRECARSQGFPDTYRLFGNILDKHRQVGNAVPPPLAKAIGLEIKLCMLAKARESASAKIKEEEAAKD
# [5] = system: THLE-2; assay: Cytotoxicity against human THLE-2 cells assessed as decrease in cell viability measured after 72 hrs by Vialight-plus cell proliferation assay; format: cell-based; conditions: thle-2, 72 h
# Outline: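 Human THLE-2 cells exposed to compound for 72 h. Cytotoxicity reported as LC50 and pLC50, averaged from at least two independent experiments on different days.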
# [6] = molecular target: Histone deacetylase 1 (Homo sapiens, UniProt Q13547); assay: Inhibition of full length human C-terminal His-tagged/C-terminal Flag-tagged HDAC1 using fluorogenic acetylated peptide as substrate incubated for 30 mins by fluorescence plate reader assay
# Sequence of Histone deacetylase 1 (Q13547 whole entry): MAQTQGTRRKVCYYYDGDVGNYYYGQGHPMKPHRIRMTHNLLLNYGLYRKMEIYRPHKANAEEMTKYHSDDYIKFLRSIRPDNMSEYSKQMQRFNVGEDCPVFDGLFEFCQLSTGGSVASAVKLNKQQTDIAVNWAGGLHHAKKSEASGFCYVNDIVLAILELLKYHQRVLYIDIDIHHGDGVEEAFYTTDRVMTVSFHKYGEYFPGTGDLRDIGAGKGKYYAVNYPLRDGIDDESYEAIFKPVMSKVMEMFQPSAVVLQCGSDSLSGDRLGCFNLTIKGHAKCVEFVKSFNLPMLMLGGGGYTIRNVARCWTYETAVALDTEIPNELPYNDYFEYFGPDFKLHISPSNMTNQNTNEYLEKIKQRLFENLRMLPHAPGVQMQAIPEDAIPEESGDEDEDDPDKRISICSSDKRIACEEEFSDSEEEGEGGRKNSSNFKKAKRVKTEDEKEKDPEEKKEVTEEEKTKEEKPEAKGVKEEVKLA
# [7] = molecular target: Histone deacetylase 3/Nuclear receptor corepressor 2 (HDAC3/NCoR2) (Homo sapiens, UniProt O15379); assay: Inhibition of full length human C-terminal His-tagged HDAC3/human N-terminal GST-agged NCOR2 using fluorogenic acetylated peptide as substrate incubated for 30 mins by fluorescence plate reader assay; format: protein-complex assay
# [8] = molecular target: Histone deacetylase 2 (Homo sapiens, UniProt Q92769)
# Sequence of Histone deacetylase 2 (Q92769 whole entry): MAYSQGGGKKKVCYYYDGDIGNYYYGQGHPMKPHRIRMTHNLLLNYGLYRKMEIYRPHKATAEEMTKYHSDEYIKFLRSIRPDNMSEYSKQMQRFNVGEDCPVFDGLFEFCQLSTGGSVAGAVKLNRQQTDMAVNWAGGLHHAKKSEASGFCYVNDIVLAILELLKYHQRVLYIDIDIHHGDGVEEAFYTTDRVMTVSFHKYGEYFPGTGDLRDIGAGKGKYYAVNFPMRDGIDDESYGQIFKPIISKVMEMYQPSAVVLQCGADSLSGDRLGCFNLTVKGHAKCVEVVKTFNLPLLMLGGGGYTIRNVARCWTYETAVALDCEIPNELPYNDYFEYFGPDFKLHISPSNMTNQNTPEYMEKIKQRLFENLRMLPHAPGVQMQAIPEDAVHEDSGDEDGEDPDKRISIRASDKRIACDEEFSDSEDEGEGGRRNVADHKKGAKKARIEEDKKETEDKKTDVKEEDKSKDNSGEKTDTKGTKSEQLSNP
# [9] = molecular target: T2, Protein deacetylase HDAC6 (Homo sapiens, UniProt Q9UBN7); assay: Inhibition of full length human N-terminal GST-tagged HDAC6 using fluorogenic acetylated peptide as substrate incubated for 30 mins by fluorescence plate reader assay
# T2 sequence (Q9UBN7 whole entry): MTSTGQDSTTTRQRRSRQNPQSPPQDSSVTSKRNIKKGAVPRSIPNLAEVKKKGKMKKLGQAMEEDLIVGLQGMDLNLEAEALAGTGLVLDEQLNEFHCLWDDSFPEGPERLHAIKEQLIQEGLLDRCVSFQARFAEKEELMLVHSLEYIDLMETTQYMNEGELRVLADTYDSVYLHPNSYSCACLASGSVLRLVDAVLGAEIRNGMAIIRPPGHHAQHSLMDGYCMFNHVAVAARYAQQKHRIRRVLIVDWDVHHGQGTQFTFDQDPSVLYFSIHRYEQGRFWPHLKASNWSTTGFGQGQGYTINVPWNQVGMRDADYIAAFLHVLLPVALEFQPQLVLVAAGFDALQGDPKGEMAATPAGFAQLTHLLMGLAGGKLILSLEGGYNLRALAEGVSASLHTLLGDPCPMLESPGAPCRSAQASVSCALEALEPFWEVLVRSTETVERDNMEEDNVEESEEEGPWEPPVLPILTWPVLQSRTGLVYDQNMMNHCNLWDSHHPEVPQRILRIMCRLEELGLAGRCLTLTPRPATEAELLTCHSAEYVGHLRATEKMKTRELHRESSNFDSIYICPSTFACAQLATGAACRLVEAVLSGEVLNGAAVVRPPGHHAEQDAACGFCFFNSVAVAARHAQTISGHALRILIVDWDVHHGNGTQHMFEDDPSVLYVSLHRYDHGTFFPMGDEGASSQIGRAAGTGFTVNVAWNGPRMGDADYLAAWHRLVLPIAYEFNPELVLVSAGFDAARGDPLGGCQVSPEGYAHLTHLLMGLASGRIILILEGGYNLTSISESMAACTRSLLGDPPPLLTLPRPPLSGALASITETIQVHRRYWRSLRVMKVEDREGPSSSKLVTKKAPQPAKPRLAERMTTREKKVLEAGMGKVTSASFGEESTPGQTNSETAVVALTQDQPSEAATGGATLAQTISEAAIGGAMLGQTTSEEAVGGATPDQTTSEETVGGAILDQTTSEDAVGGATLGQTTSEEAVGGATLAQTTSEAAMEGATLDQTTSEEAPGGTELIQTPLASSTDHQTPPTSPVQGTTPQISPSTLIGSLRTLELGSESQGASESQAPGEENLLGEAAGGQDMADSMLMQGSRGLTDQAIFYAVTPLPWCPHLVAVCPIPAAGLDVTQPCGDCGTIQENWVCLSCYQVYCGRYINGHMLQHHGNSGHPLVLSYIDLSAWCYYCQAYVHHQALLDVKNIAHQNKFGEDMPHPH
# [10] = molecular target: T3, Histone-lysine N-methyltransferase EHMT2 (Homo sapiens, UniProt Q96KQ7); assay: Inhibition of human G9a enzyme using histone monomethyl-H3K9 peptide as substrate incubated for 1 hr in presence of SAM by TR-FRET assay
# T3 sequence (Q96KQ7 whole entry): T1 sequence (whole entry)
# [11] = time hrs <=72, read-out: pGI50 (converted)
Compound,inhibition [1],"GI50 ([2]; time hrs <=72, read-out: GI50) [µM]","GI50 [2, 11] [µM]",Papp at 18 h [3] [nm/s],IC50 [4] [µM],LC50 [5] [µM],pLC50 [5],IC50 [6] [µM],IC50 [7] [µM],IC50 [8] [µM],IC50 [9] [µM],IC50 [10] [µM]
COc1cc2c(cc1OCCCN1CCCC1)N=C(N)C21CCC1,Active,,,,,,,,,,,
COc1cc2nc(-c3ccc(C)o3)cc(NCc3ccc(C(=O)NO)cc3)c2cc1OC,,0.52,0.525,5.34,5.4,2.33,5.63,0.014,0.044,0.091,0.022,> 10
COc1cc2nc(-c3ccc(C)o3)cc(NCC3C4CCC3CN(c3ncc(C(=O)NO)cn3)C4)c2cc1OC (centres undefined),,0.459,0.457,9.59,1.68,1.35,5.87,0.022,0.033,0.125,0.239,> 10
COc1cc2c(NCc3ccc(C(=O)NO)cc3)cc(-c3ccc(C)o3)nc2cc1OCCCN1CCCC1,,4.5,4.47,1,0.795,11.3,4.95,0.009,0.021,0.06,0.011,0.471
COc1cc2c(NC3CCN(C)CC3)cc(-c3ccc(C)o3)nc2cc1OCCCN1CCCC1,,1.04,1.07,,,1.78,5.75,> 10,> 10,> 10,> 10,
COc1cc2c(NCC3CCC(C(=O)NO)CC3)cc(-c3ccc(C)o3)nc2cc1OCCCN1CCCC1 (centres undefined),,> 10,> 10,,0.531,26.1,4.58,0.022,0.109,0.159,0.034,0.055
COc1cc2c(NCc3ccc(-c4ccc(C(=O)NO)cc4)cc3)cc(-c3ccc(C)o3)nc2cc1OCCCN1CCCC1,,1.81,1.82,1.1,2.57,13.5,4.87,0.045,,,0.127,2.24
COc1cc2c(NC3CCN(c4ccc(C(=O)NO)cc4)CC3)cc(-c3ccc(C)o3)nc2cc1OCCCN1CCCC1,,> 10,> 10,0.14,0.691,6.656,5.18,0.415,,,0.133,0.025
COc1cc2nc(-c3ccc(C)o3)cc(NCC3CCN(Cc4ccc(C(=O)NO)cc4)CC3)c2cc1OC,,0.217,0.219,5.56,0.267,0.204,6.69,0.33,,,0.084,> 10
COc1cc2c(NCC3CCN(C)CC3)cc(-c3ccc(C)o3)nc2cc1OCCCN1CCCC1,,3.84,3.8,,,1.3,5.89,> 10,> 10,> 10,> 10,
COc1cc2nc(-c3ccc(C)o3)nc(NCC3CCN(c4ncc(C(=O)NO)cn4)CC3)c2cc1OC,,,,,> 10,,,0.007,0.021,0.038,0.506,> 10
COc1cc2nc(-c3ccc(C)o3)cc(NCC3CCC(C(=O)NO)CC3)c2cc1OC (centres undefined),,5.83,5.75,3.93,2.85,9.6,5.02,0.038,0.206,0.274,0.041,> 10
COc1cc2nc(C3CCCCC3)cc(NCC3CCN(c4ncc(C(=O)NO)cn4)CC3)c2cc1OC,,0.195,0.195,2.1,> 10,2.298,5.64,0.002,,,0.111,> 10
COc1cc2nc(-c3ccc(C)o3)cc(NC3CCN(c4ncc(C(=O)NO)cn4)CC3)c2cc1OC,,1.02,1.02,5.96,7.14,3.09,5.51,0.063,0.073,0.409,0.343,> 10
